Source: PubChem
core dimer inh: blocks dimerization of HCV core protein. 300,000 tested, 0.33% active. TR-FRET GST/Flag-core106 dimerization, 1536-well. inhibition, % at 5 µM;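 active = inhibition above the mean of all tested compounds plus 3 SD, set per screening campaign, cut at about 45% in these data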
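Assay system: Tagged HCV core106 pair (GST and Flag) | Buffer or medium: KF-containing HEPES buffer, pH 7.45, DTT, CHAPS, BSA | Also added: Eu donor and XL665 acceptor anti-tag antibodies | Dosing: One concentration, 5 µM, in 0.5% DMSO | Timing: 4 h at 22.5 °C | Technique: TR-FRET 671 and 617 nm emission | Repeats: Singlicate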
PABP polyA inh: PABP-poly(A) binding inhibition. PABP-poly(A) RNA binding, fluorescence polarization. inhibition, % at 35 µM. 290,000 tested, 1% active;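 note: calls also rest on retests at 20 µM and on dose response follow-up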
Target sequence (P11940 whole entry, looked up): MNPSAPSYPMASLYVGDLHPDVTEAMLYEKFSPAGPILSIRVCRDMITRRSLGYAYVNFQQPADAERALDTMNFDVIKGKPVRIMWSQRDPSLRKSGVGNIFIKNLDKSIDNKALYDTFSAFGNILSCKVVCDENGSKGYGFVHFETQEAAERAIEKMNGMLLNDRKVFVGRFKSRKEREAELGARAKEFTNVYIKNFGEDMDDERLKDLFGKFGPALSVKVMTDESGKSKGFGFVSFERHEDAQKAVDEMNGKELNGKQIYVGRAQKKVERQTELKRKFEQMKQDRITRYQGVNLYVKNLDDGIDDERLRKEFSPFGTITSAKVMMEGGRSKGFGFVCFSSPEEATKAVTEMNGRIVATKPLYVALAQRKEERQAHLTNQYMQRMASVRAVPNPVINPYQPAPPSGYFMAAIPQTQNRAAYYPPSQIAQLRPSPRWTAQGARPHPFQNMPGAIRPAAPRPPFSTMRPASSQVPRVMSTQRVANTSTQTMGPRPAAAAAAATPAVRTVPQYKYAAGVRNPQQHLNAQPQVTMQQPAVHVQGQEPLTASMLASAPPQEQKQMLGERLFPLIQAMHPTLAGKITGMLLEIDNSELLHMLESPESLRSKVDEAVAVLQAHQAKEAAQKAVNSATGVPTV
eIF4H FP inh: inhibitors of RNA binding by human eIF4H; Q15056; eIF4H fluorescence polarization binding assay; inhibition, % at 35 µM; 290,000 tested, 0.94% active;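 note: calls also rest on retests at 20 µM and on dose response follow-up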
DNA FID counter-1: counter-screen for HCV NS3 helicase inhibitors: DNA intercalator displacement; DNA fluorescent intercalator displacement, fluorescence; inhibition, % at 7.9 µM; 290,000 tested, 0.17% active; AID 1845; in the data active = inhibition above about 37%;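 note: higher means more ethidium bromide displaced from hairpin DNA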
NS3 helicase inh: HCV NS3 helicase inhibition | NS3 helicase DNA unwinding, Cy5 molecular beacon fluorescence | inhibition, % at 10.9 µM | 290,000 tested, 0.56% active;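 active = inhibition above the mean of all tested compounds plus 3 SD, set per campaign, cut at about 35% in these data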
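System: Hepatitis C virus NS3 helicase domain fragment enzyme | Reagent: Annealed dual-labelled DNA beacon duplex, ATP-started | Compound dosing: 10.9 µM single point, 0.8% DMSO | Incubation: 1 h reaction at 25 °C, ATP-initiated | Technique: Cy5 fluorescence | Evaluation: Percent inhibition from t60/t0 fluorescence ratio | Benchmarks: Low DMSO, high thioflavine S at 110 µM | Replication: Singlicate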
MLLE-PAM2 inh: inhibitors of microRNA-mediated deadenylation, human PABP1 MLLE binding; P11940; GST-MLLE / FITC-PAM2 fluorescence polarization; inhibition, % at 20 µM; 360,000 tested, 0.36% active; in the data active = inhibition above about 35%, passing the limit was not always enough
NS3 hel confirm: HCV NS3 helicase inhibition, confirmation assay | inhibition, % at 10.9 µM | 1,600 tested, 31% active | AID 1943 | shares compounds with NS3 helicase inh | NS3 helicase DNA unwinding, Cy5 molecular beacon fluorescence;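 active = inhibition above the mean of all tested compounds plus 3 SD, cutoff set per campaign, cut at about 36% in these data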
DNA FID counter-2: intercalator displacement, NS3 helicase counter-screen. inhibition, % at 7.9 µM. AID 1945. DNA fluorescent intercalator displacement, fluorescence. 1,600 tested, 4% active. shares compounds with NS3 helicase inh; in the data active = inhibition above about 37%;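 note: higher means more displacement of ethidium bromide from the DNA hairpin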
FID counter DR: counter-screen for HCV NS3 helicase inhibitors: DNA intercalator displacement dose response | shares compounds with NS3 helicase inh | fluorescent intercalator displacement from DNA, fluorescence | IC50, µM | 120 tested, under 10 active
A number is an active result. An excerpt weighted towards active compounds, which were near 2% of everything screened. Unless noted, the rule behind the calls is not given here.

`CC1(C)c2ccccc2N2CC(=O)NC21/C=C/c1ccco1` (centres undefined) gave core dimer inh inactive, PABP polyA inh inactive, eIF4H FP inh inactive, DNA FID counter-1 inactive, NS3 helicase inh inactive and MLLE-PAM2 inh inactive.
`Cc1ccc(NC(=O)N2CCOCC2)cc1NC(=O)N1CCOCC1` gave MLLE-PAM2 inh inactive.
`C/C(=N\NC(=S)NCCc1ccccc1)c1ccc(O)cc1O` gave core dimer inh inactive, PABP polyA inh inactive, eIF4H FP inh inactive, DNA FID counter-1 inactive, NS3 helicase inh 50.4, MLLE-PAM2 inh 40.1, NS3 hel confirm inactive and DNA FID counter-2 inactive.
`Cc1ccc(-c2csc3ncnc(NS(=O)(=O)c4ccc(Cl)cc4)c23)cc1` gave core dimer inh inactive, PABP polyA inh inactive, eIF4H FP inh inactive, DNA FID counter-1 inactive, NS3 helicase inh 50.2, MLLE-PAM2 inh inactive, NS3 hel confirm 44.1 and DNA FID counter-2 inactive.
For O=C(CN1CCC(C(=O)O)CC1)Nc1ccccc1Oc1ccccc1 the results were core dimer inh inactive, PABP polyA inh inactive, eIF4H FP inh inactive, DNA FID counter-1 inactive, NS3 helicase inh 37.1, MLLE-PAM2 inh inactive, NS3 hel confirm inactive and DNA FID counter-2 inactive.
Screening N#Cc1ccsc1NC(=O)CN1CCN(c2ccccc2)CC1 returned core dimer inh inactive, PABP polyA inh inactive, eIF4H FP inh inactive, DNA FID counter-1 inactive, NS3 helicase inh inactive and MLLE-PAM2 inh inactive.
Screening Cc1ccc(NC(=O)COCC(=O)Nc2ccc(C)cc2)cc1 returned core dimer inh inactive, PABP polyA inh inactive, eIF4H FP inh inactive, DNA FID counter-1 inactive, NS3 helicase inh inactive and MLLE-PAM2 inh inactive.
O=C(C(Cc1ccccc1)n1cccc1)N1CCN(Cc2ccccc2)CC1 (centres undefined) was read as core dimer inh inactive, PABP polyA inh inactive, eIF4H FP inh inactive, DNA FID counter-1 inactive, NS3 helicase inh 42, MLLE-PAM2 inh inactive, NS3 hel confirm inactive and DNA FID counter-2 inactive.
`CCc1ccc(N2CSC3=C(C#N)C(c4cccs4)CC(=O)N3C2)cc1` (centres undefined) gave core dimer inh inactive, PABP polyA inh inactive, eIF4H FP inh inactive, DNA FID counter-1 inactive, NS3 helicase inh inactive and MLLE-PAM2 inh inactive.
Cc1ccc(-c2nn3c(C)nnc3s2)cc1NC(=O)c1ccc(-c2cccc(Cl)c2)o1 was read as PABP polyA inh inactive, eIF4H FP inh inactive, DNA FID counter-1 inactive, NS3 helicase inh 60, MLLE-PAM2 inh inactive, NS3 hel confirm inactive and DNA FID counter-2 inactive.
`O=C(c1ccco1)N(CCC(c1ccccc1)c1ccco1)Cc1ccccc1` (centres undefined) gave core dimer inh inactive, PABP polyA inh inactive, eIF4H FP inh inactive, DNA FID counter-1 inactive, NS3 helicase inh 50, MLLE-PAM2 inh inactive, NS3 hel confirm inactive and DNA FID counter-2 inactive.
`Cc1occc1-c1nnc(SCC(=O)N2CCCc3ccccc32)n1Cc1ccco1` gave PABP polyA inh inactive, eIF4H FP inh inactive, DNA FID counter-1 inactive, NS3 helicase inh 45.2, MLLE-PAM2 inh inactive, NS3 hel confirm inactive and DNA FID counter-2 inactive.
CCCOc1ncnc2c1[nH]c1ccccc12 was read as core dimer inh inactive, PABP polyA inh inactive, eIF4H FP inh inactive, DNA FID counter-1 inactive, NS3 helicase inh inactive and MLLE-PAM2 inh inactive.
For O=C(Cc1c(F)cccc1Cl)NNC(=O)c1ccccc1Cl the results were MLLE-PAM2 inh inactive.
For O=C(N/N=C/c1ccc([N+](=O)[O-])o1)c1cn(-c2ccccc2)nc1-c1ccccc1 the results were core dimer inh inactive, PABP polyA inh inactive, eIF4H FP inh inactive, DNA FID counter-1 inactive, NS3 helicase inh inactive and MLLE-PAM2 inh inactive.
COc1ccccc1Cc1c(C(C)(C)C)nc2c3ccccc3ccn12 was read as MLLE-PAM2 inh inactive.
